From ChEMBL document CHEMBL1137074, “Novel N-arylpyrazolo[3,2-c]-based ligands for the glucocorticoid receptor: receptor binding and in vivo activity” (J Med Chem, 2004)
pEC50, pIC50: −log10 of the molar value.

How the values were obtained:
Glucocorticoid receptor [1] = target: T1, Glucocorticoid receptor (Homo sapiens, UniProt P04150); test: Glucocorticoid induced transactivation of human tyrosine amino transferase in HepG2 cells; assay type: functional, cell-based
T1 sequence (P04150 whole entry): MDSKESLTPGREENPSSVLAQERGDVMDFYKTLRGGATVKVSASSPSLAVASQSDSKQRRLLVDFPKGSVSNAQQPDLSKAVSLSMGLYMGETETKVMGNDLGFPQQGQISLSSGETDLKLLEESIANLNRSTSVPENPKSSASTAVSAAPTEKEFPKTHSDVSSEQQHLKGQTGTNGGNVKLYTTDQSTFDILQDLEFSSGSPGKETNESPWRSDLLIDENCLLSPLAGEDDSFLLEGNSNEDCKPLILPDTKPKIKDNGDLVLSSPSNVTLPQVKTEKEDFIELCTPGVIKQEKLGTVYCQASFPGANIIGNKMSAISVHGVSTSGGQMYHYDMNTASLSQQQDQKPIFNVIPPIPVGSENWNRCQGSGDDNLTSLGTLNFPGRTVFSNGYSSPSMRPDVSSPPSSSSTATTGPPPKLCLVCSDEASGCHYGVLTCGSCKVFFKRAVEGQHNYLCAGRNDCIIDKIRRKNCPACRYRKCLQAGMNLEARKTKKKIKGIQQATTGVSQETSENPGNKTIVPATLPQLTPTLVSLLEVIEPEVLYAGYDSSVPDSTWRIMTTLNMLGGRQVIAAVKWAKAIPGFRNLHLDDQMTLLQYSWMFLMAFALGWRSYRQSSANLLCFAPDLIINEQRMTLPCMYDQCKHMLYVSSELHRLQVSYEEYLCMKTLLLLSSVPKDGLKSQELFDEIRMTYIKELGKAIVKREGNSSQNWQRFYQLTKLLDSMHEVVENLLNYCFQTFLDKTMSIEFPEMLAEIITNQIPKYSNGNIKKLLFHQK

Glucocorticoid receptor [2] = target: T1, Glucocorticoid receptor; test: Ability to induce human IL-6 assay in A549 lung carcinoma cell line.; assay type: functional, cell-based
Glucocorticoid receptor [3] = target: T1, Glucocorticoid receptor; test: Ability to induce human glutamine synthetase in skeletal muscle cells; assay type: cell-based
Glucocorticoid receptor [4] = target: T1, Glucocorticoid receptor; test: Compound was tested for inhibitory activity towards human glucocorticoid receptor
Mus musculus = test: Ability to induce mouse macrophage IL-6 assay in peritoneal exudate cells harvested by […] from C57BI/6 mice.; assay type: functional, cell-based
Outline: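 Thioglycolate-elicited peritoneal exudate cells from C57Bl/6 mice, harvested day 3 in PBS/heparin, washed and resuspended at 5.6×10^5 cells/mL in RPMI 1640 with 10% heat-inactivated FCS. Compound (typically 3 μM final) preincubated 1 h at 37 °C, 5% CO2, then LPS or TNF added, 24 h. Supernatant IL-6 read; duplicate wells, three experiments.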

Progesterone receptor = target: T2, Progesterone receptor (Homo sapiens, UniProt P06401); test: Binding affinity towards human progesterone receptor
T2 sequence (P06401 whole entry): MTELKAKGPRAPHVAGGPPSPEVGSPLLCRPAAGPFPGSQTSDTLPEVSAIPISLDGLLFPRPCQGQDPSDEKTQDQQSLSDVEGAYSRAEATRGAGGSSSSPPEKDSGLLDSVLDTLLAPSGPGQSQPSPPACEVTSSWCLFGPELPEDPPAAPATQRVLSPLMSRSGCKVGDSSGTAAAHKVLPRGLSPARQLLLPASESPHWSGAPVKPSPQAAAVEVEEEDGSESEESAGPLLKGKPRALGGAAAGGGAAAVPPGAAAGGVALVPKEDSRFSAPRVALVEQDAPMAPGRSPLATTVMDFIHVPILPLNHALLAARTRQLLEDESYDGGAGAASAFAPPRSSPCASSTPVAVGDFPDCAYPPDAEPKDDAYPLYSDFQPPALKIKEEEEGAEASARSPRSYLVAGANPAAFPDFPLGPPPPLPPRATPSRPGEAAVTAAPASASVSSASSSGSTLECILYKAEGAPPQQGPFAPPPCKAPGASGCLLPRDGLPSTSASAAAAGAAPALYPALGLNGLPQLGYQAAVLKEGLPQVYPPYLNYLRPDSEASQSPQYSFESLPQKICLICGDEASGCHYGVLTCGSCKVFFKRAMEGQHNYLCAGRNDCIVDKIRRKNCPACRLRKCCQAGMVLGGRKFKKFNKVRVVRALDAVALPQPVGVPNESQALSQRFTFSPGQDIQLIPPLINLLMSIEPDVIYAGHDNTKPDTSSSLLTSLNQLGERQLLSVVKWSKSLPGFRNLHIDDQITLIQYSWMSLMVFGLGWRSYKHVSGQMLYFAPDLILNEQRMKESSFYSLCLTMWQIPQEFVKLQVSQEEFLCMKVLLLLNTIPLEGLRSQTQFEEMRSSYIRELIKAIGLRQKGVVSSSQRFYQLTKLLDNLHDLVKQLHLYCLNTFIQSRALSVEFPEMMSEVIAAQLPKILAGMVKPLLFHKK
Outline: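 Receptor homogenates from frozen cell pellets in ice-cold KPO4 buffer (10 mM KPO4, 20 mM molybdate, 1 mM EDTA, 5 mM DTT, protease inhibitors), spun 35 000g 1 h at 4 °C. MR: recombinant baculovirus-expressed rat receptor, 2 nM [3H]aldosterone; PR: T-47D cell protein, 5 nM [3H]progesterone.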

[5] = target: Mineralocorticoid receptor (Rattus norvegicus) (UniProt P22199); test: Binding affinity for rat mineralocorticoid receptor
Androgen receptor = target: T3, Androgen receptor (Homo sapiens, UniProt P10275); test: Binding affinity for human androgen receptor
T3 sequence (P10275 whole entry): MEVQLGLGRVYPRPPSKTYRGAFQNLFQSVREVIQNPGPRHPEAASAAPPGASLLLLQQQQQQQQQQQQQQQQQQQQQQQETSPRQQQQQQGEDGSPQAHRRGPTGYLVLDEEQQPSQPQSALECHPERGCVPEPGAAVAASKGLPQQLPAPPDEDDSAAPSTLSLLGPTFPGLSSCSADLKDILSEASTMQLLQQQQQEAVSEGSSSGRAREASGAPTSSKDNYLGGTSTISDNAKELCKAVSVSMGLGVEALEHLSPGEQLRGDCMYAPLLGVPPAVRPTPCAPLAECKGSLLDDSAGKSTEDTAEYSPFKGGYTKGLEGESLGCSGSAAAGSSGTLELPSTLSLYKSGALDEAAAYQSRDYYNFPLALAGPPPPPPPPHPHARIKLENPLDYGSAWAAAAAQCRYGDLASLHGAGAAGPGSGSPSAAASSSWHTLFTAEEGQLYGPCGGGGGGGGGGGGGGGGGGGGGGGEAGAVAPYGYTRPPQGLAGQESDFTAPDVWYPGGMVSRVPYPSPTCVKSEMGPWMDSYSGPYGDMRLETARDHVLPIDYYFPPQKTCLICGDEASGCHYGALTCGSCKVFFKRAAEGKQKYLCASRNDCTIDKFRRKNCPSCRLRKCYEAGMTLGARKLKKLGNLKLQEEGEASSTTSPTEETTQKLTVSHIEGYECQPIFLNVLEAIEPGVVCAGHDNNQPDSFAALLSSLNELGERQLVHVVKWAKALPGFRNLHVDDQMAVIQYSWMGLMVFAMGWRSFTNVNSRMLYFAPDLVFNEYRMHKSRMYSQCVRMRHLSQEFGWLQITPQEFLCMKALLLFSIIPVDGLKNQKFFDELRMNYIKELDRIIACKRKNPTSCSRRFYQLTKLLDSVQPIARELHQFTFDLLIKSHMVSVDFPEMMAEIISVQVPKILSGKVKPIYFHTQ

Estrogen receptor = target: T4, Estrogen receptor (Homo sapiens, UniProt P03372); test: Binding affinity for human Estrogen receptor alpha
T4 sequence (P03372 whole entry): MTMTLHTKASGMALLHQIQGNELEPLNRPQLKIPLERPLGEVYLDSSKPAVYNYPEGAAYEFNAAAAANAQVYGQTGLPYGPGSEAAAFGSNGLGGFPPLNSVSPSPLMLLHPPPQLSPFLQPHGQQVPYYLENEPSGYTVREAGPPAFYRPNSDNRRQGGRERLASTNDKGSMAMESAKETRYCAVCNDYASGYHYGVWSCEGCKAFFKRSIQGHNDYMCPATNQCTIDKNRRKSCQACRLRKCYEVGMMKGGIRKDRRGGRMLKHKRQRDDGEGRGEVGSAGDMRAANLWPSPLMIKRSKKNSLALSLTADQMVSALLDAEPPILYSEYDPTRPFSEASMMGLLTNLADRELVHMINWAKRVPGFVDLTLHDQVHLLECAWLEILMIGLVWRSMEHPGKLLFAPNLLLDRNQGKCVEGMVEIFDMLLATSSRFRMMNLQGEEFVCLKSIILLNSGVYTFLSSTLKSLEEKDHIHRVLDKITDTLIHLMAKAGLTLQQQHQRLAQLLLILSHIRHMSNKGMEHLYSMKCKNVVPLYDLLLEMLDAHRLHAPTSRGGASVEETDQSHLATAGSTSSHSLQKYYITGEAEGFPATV

Glucocorticoid receptor [6] = target: T1, Glucocorticoid receptor; test: Binding affinity for human glucocorticoid receptor

Chain of Mineralocorticoid receptor (Rattus norvegicus) (P22199 whole entry, looked up): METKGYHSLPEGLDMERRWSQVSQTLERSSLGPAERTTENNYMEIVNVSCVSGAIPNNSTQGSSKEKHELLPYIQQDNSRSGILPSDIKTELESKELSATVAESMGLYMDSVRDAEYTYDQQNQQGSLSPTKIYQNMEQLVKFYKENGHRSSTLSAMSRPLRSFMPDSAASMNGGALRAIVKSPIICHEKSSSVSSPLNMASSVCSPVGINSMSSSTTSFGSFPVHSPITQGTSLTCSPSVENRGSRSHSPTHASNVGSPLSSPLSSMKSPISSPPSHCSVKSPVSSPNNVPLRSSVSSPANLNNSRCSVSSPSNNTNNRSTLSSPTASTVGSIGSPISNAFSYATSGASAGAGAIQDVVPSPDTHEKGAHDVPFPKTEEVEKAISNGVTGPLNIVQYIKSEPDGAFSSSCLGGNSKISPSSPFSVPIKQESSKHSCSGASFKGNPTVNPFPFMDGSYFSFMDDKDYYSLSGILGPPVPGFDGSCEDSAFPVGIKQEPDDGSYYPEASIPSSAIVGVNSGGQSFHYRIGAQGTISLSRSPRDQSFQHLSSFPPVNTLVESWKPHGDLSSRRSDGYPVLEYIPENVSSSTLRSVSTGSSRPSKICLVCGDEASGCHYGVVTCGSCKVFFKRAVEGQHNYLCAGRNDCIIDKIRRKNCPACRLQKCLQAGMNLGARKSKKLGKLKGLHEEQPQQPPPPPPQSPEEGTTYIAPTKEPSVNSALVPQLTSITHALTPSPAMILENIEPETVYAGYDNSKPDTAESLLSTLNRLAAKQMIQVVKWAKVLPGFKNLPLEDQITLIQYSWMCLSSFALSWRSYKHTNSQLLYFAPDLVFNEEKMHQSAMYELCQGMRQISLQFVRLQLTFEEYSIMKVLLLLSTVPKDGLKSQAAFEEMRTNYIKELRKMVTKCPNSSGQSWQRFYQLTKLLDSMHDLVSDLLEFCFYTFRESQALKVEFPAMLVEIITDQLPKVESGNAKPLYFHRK

pEC50 (Glucocorticoid receptor [2]) | pIC50 (Glucocorticoid receptor [4]) | pEC50 (Mus musculus) | pIC50 (Progesterone receptor) | pIC50 [5] | pIC50 (Androgen receptor) | pIC50 (Estrogen receptor) | pIC50 (Glucocorticoid receptor [6]) | Structure (SMILES) | pEC50 (Glucocorticoid receptor [1]) | pEC50 (Glucocorticoid receptor [3])
7.27 | 7.60 | 6.75 |  |  |  |  |  | C[C@]12Cc3cnn(-c4ccc(F)cc4)c3C=C1CCC[C@@H]2[C@@H](O)c1cccc(O)c1 |  | 
8.57 | 8.14 | 7.24 |  |  |  |  |  | C[C@]12Cc3cnn(-c4ccc(F)cc4)c3C=C1CCC[C@@H]2[C@@H](O)c1ccccc1F |  | 
7.86 | 8.38 | 7.61 |  |  |  |  |  | C[C@]12Cc3cnn(-c4ccc(F)cc4)c3C=C1CCC[C@@H]2[C@@H](O)Cc1ccccc1 |  | 
 |  |  | < 6.00 | < 5.30 | < 5.30 | < 6.00 |  | C[C@]12Cc3cnn(-c4ccc(F)cc4)c3C=C1CCC[C@@H]2[C@H](O)c1ccc(F)cc1 |  | 
 | 7.11 |  |  |  |  |  |  | CC(C)(C)[C@H](O)[C@H]1CCCC2=Cc3c(cnn3-c3ccc(F)cc3)C[C@@]21C |  | 
7.84 | 8.72 | 7.82 | < 6.00 | < 5.30 | < 5.30 | < 6.00 | 8.72 | COc1cc([C@H](O)[C@H]2CCCC3=Cc4c(cnn4-c4ccc(F)cc4)C[C@@]32C)cc(F)c1F | 6.28 | 
7.50 | 8.10 | 7.69 |  |  |  |  |  | COc1cc([C@H](O)[C@H]2CCCC3=Cc4c(cnn4-c4ccc(F)cc4)C[C@@]32C)ccc1F |  | 
7.94 | 8.47 | 7.38 |  |  |  |  |  | Cc1ccc(C[C@H](O)[C@H]2CCCC3=Cc4c(cnn4-c4ccc(F)cc4)C[C@@]32C)cc1 |  | 
7.84 | 8.06 |  |  |  |  |  |  | C[C@H](O)[C@H]1CCCC2=Cc3c(cnn3-c3ccc(F)cc3)C[C@@]21C |  | 
7.62 | 7.78 | 7.06 |  |  |  |  |  | CC(C)(C)c1ccc(C[C@H](O)[C@H]2CCCC3=Cc4c(cnn4-c4ccc(F)cc4)C[C@@]32C)cc1 |  | 
 | 8.20 | 7.18 |  |  |  |  |  | COc1ccc(C[C@H](O)[C@H]2CCCC3=Cc4c(cnn4-c4ccc(F)cc4)C[C@@]32C)cc1 |  | 
 |  |  | < 6.00 | < 5.30 | < 5.30 | < 5.30 |  | C[C@]12Cc3cnn(-c4ccc(F)cc4)c3C=C1CCC[C@@H]2[C@@H](O)c1ccc(F)cc1 |  | 
8.72 | 8.05 | 7.22 |  |  |  |  |  | C[C@]12Cc3cnn(-c4ccc(F)cc4)c3C=C1CCC[C@@H]2[C@@H](O)c1ccc(Cl)cc1 |  | 
7.71 | 8.02 | 7.11 |  |  |  |  |  | C[C@]12Cc3cnn(-c4ccc(F)cc4)c3C=C1CCC[C@@H]2[C@@H](O)c1ccc(O)cc1 |  | 
8.54 | 8.08 | 6.96 | 6.18 | < 5.30 | < 5.30 | < 6.00 | 8.08 | C[C@]12Cc3cnn(-c4ccc(F)cc4)c3C=C1CCC[C@@H]2[C@@H](O)c1ccccc1 |  | 

Structure (SMILES) | pEC50 (Glucocorticoid receptor [2]) | pIC50 (Glucocorticoid receptor [4]) | pEC50 (Mus musculus) | pIC50 (Progesterone receptor) | pIC50 [5] | pIC50 (Androgen receptor) | pIC50 (Estrogen receptor) | pIC50 (Glucocorticoid receptor [6]) | pEC50 (Glucocorticoid receptor [1]) | pEC50 (Glucocorticoid receptor [3])
C=CC[C@H](O)[C@H]1CCCC2=Cc3c(cnn3-c3ccc(F)cc3)C[C@@]21C | 8.03 | 8.41 | 7.44 |  |  |  |  |  | 6.18 | 7.18
C[C@]12Cc3cnn(-c4ccc(F)cc4)c3C=C1CCC[C@@H]2[C@](C)(O)c1ccsc1 | 9.00 | 9.10 | 8.28 |  |  |  |  |  | 7.45 | 7.85
CC(C)(O)[C@H]1CCCC2=Cc3c(cnn3-c3ccc(F)cc3)C[C@@]21C | 8.52 | 8.72 | 7.82 |  |  |  |  |  | 7.08 | 6.74
C[C@]12Cc3cnn(-c4ccc(F)cc4)c3C=C1CCC[C@@H]2[C@@H](O)CCC1CC1 | 8.07 | 8.82 | 7.58 |  |  |  |  |  | 6.48 | 7.18
C[C@]12Cc3cnn(-c4ccc(F)cc4)c3C=C1CCC[C@@H]2[C@@H](O)Cc1ccc(F)cc1 | 8.49 | 8.55 | 8.43 |  |  |  |  |  | 6.00 | 7.27
Cc1cc([C@H](O)[C@H]2CCCC3=Cc4c(cnn4-c4ccc(F)cc4)C[C@@]32C)ccc1F | 7.99 | 8.17 | 7.27 |  |  |  |  |  |  | 
C[C@]12C=CC(=O)C=C1CCC1[C@@H]2[C@@H](O)C[C@@]2(C)[C@H]1CC[C@]2(O)C(=O)CO (single isomer, unassigned) [PREDNISOLONE] |  |  | 8.24 |  |  |  |  |  |  | 
